Measured values reported in ChEMBL document CHEMBL1649090, “Discovery of (7R)-14-cyclohexyl-7-{[2-(dimethylamino)ethyl](methyl) amino}-7,8-dihydro-6H-indolo[1,2-e][1,5]benzoxazocine-11-carboxylic acid (MK-3281), a potent and orally bioavailable finger-loop inhibitor of the hepatitis C virus NS5B polymerase” (J Med Chem, 2011).

What was measured:
[1] = tested on: Hepatitis C virus; test: Antiviral activity against HCV1b BK; format: functional, organism-based, Hepacivirus hominis; conditions: genotype 1b BK
[2] = Volume of distribution at steady state in rhesus monkey at 2 mg/kg, iv and 4 mg/kg, po; format: ADME, organism-based, Macaca mulatta; conditions: in vivo, read-out: Vdss
Summary of the method: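 Single iv and single oral doses, given as the bis-HCl salt, in rat, dog and rhesus, n = 3 per species (dog oral n = 2). The iv vehicle was DMSO/PEG400/water 20%/60%/20%. Oral vehicle was PEG400 for rat and dog and PEG400/water 70%/30% for rhesus. Values are mean ± SD.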

[3] = Intrinsic clearance in human liver microsomes assessed per mg of protein presence of UDPGA; format: ADME, Microsome
[4] = AUC in Sprague-Dawley rat at 3 mg/kg, po; format: ADME, organism-based; set-up: dose 3 mg/kg, route oral; conditions: plasma
Summary of the method: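 Single-dose rat PK with the compound given as its TFA salt to Sprague-Dawley rats (n = 3) in DMSO/PEG400/water 20%/60%/20%. Dosing was 3 mg/kg iv and 3 mg/kg po.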

[5] = Plasma protein binding in dog; format: ADME, cell-free, Canis lupus familiaris; conditions: read-out: PPB (converted)
[6] = target: Cytochrome P450 2D6 (Homo sapiens, UniProt P10635); test: Inhibition of CYP2D6 up to 50 uM; format: ADME
[7] = tested on: Mus musculus; test: Toxicity in SCID mouse assessed as change in body weight at 50 mg/kg, ip bid for 5 days; format: organism-based; set-up: dose 50 mg/kg, route intraperitoneal; conditions: in vivo, 120 h
Summary of the method: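 Non-infected SCID mice (n = 3) received 50 mg/kg by intraperitoneal injection twice daily for five consecutive days, as a tolerability run before the infected-mouse study. Body and organ weights were checked for gross changes. Plasma compound levels were measured 12 h after the last dose.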

Chain of Cytochrome P450 2D6 (P10635 whole entry): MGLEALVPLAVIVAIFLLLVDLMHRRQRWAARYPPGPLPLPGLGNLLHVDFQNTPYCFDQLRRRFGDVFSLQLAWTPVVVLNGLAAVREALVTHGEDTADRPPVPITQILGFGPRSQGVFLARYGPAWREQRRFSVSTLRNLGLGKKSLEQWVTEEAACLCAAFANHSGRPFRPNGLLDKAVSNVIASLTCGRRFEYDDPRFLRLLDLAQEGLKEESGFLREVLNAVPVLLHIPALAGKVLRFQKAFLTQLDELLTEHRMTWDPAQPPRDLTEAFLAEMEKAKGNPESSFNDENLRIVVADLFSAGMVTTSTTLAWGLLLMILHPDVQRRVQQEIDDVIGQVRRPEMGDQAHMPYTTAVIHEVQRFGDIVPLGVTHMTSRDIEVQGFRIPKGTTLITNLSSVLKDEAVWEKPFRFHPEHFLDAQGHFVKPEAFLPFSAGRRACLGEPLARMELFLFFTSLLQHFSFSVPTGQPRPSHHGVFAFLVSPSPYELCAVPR

`CN(C)CCN(C)[C@H]1COc2ccccc2-c2c(C3CCCCC3)c3ccc(C(=O)O)cc3n2C1` [MK-3281] gave an EC50 [1] of 9 nM, a Vd [2] of 2.2 L/kg and a microsomal CLint [3] of under 4 µL/min/mg. For the same compound, the AUC [4] was 2.4 µM·h, the fraction unbound [5] was 0.027 and the “inhibition (INH)” value [6] was “Not Active”. The Activity [7] was “Non-toxic”.
